According to ChEMBL document CHEMBL3526003, “Pharmacokinetics of the monohydroxy derivative of oxcarbazepine and its enantiomers after a single intravenous dose given as racemate compared with a single oral dose of oxcarbazepine” (Drug Metab Dispos, 2011):

Key:
[1] = Total plasma clearance in human treated with monohydroxy derivative of OXC at 200 mg, iv administered as single dose by high-performance liquid chromatography; format: ADME, organism-based
Summary of the method: (§1)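 Pilot study: single intravenous racemic MHD at 150, 200 or 250 mg, one subject per dose. Plasma was sampled to 72 h and analysed by HPLC. Total plasma clearance was computed as Dose/AUC, with AUC from the linear trapezoidal rule.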

[2] = Total plasma clearance in human treated with monohydroxy derivative of OXC at 250 mg, iv administered as single dose by high-performance liquid chromatography; format: ADME, organism-based; summary of the method: as §1
[3] = Renal clearance in human treated with oxcarbazepine at 300 mg, po administered as one-film coated tablet by high-performance liquid chromatography; format: ADME, organism-based, Kidney; conditions: in vivo
Summary of the method: (§2)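 300 mg oral tablet given to 12 healthy adults. Urine was collected in fractions up to 72 h and kept at 2–8 °C, then frozen at -20 °C. Analytes were measured by HPLC before and after β-glucuronidase hydrolysis (pH 6.7, 37 °C, about 15 h). Renal clearance was Ae/plasma AUC. Urinary terminal half-life came from log-linear slopes between 4–18 h and 40–64 h.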

[4] = AUC (0 to 72 hrs) in human treated with monohydroxy derivative of OXC at 200 mg, iv administered as single dose by high-performance liquid chromatography; format: ADME, organism-based; design: time < 72 hr, dose 200 mg, route intravenous; conditions: plasma
Summary of the method: (§3)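 Pilot ascending-dose study: one healthy subject per level received 150, 200 or 250 mg racemic MHD intravenously as a single dose. Plasma was sampled to 72 h and assayed by non-enantioselective and enantioselective HPLC. AUC(0-72h) was computed by the linear trapezoidal method.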

[5] = Total plasma clearance in human treated with monohydroxy derivative of OXC at 150 mg, iv administered as single dose by high-performance liquid chromatography; format: ADME, organism-based; summary of the method: as §1
[6] = Renal clearance in human treated with monohydroxy derivative of OXC at 250 mg, iv administered as infusion over 30 mins by high-performance liquid chromatography; format: ADME, organism-based, Kidney; conditions: in vivo
Summary of the method: (§4)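 250 mg racemic MHD infused intravenously over 30 min to 12 healthy adults. Plasma was drawn at 0 to 30 min and up to 72 h, and urine was fractionated to 72 h. Enantioselective HPLC was used. Renal clearance was Ae/AUC; Vss was CL_T·MRT (AUMC/AUC). Urinary half-life came from log-linear slopes between 4–18 h and 40–64 h.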

[7] = AUC (0 to 72 hrs) in human treated with monohydroxy derivative of OXC at 250 mg, iv administered as single dose by high-performance liquid chromatography; format: ADME, organism-based; design: dose 250 mg, time < 72 hr, route intravenous; conditions: plasma; summary of the method: as §3
[8] = Cmax in human treated with oxcarbazepine at 300 mg, po administered as one-film coated tablet by high-performance liquid chromatography; format: ADME, organism-based; design: dose 300 mg, route oral; conditions: in vivo
Summary of the method: (§5)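 Healthy adults (6 male, 6 female), single 300 mg film-coated tablet by mouth, fasting, in a randomized two-way crossover with at least one week of washout. Venous heparinized blood was drawn at 0–72 h. Plasma was separated at 2200 g and stored at -80 °C. Non-enantioselective and enantioselective HPLC were used. Cmax/tmax were the observed peak; AUC was by linear trapezoidal rule.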

[9] = AUC (0 to 32/48 hrs) in human treated with oxcarbazepine at 300 mg, po administered as one-film coated tablet by high-performance liquid chromatography; format: ADME, organism-based; conditions: plasma; summary of the method: as §5
[10] = Drug excretion in human urine assessed as total amount of drug eliminated treated with oxcarbazepine at 300 mg, po administered as one-film coated tablet by high-performance liquid chromatography; format: ADME, organism-based; conditions: read-out: Ae; summary of the method: as §2
[11] = Apparent terminal half life in human plasma treated with monohydroxy derivative of OXC at 250 mg, iv administered as infusion over 30 mins by high-performance liquid chromatography; format: ADME, organism-based; conditions: read-out: betat1/2(app) (converted)
Summary of the method: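 Healthy adult volunteers (6 male, 6 female), randomized two-way crossover with at least one week washout; single 250 mg racemic MHD infused i.v. over 30 min. Heparinized plasma sampled 0–30 min then 1–72 h after start of infusion, stored -80 C; enantiomers quantified by enantioselective HPLC.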

[12] = AUC (0 to 72 hrs) in human treated with monohydroxy derivative of OXC at 150 mg, iv administered as single dose by high-performance liquid chromatography; format: ADME, organism-based; design: dose 150 mg, time < 72 hr, route intravenous; conditions: plasma; summary of the method: as §3
[13] = Terminal half life in human urine treated with oxcarbazepine at 300 mg, po administered as one-film coated tablet by high-performance liquid chromatography; format: ADME, organism-based; conditions: read-out: beta t1/2 (converted); summary of the method: as §2
[14] = Volume of distribution at steady state in human treated with monohydroxy derivative of OXC at 250 mg, iv administered as infusion over 30 mins by high-performance liquid chromatography; format: ADME, organism-based; conditions: in vivo, read-out: Vdss; summary of the method: as §4
[15] = Apparent terminal half life in human plasma treated with oxcarbazepine at 300 mg, po administered as one-film coated tablet by high-performance liquid chromatography; format: ADME, organism-based; conditions: read-out: betat1/2(app) (converted)
Summary of the method: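 Healthy adult volunteers (6 male, 6 female), randomized two-way crossover with at least one week washout; single oral 300 mg film-coated oxcarbazepine tablet, fasting. Heparinized plasma sampled 0–72 h post dose, stored -80 C; MHD enantiomers quantified by enantioselective HPLC.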

[16] = Tmax in human treated with oxcarbazepine at 300 mg, po administered as one-film coated tablet by high-performance liquid chromatography; format: ADME, organism-based; conditions: in vivo
Summary of the method: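 Healthy adults (6 male, 6 female) took a single dose under fasting conditions in an open randomized two-way crossover with at least one week washout. Heparinized plasma was sampled at 0, 1, 2, 3, 4, 6, 8, 10, 24, 32, 48, 56 and 72 h, and stored at -80 C. Analytes were measured by HPLC (UV 210 nm for MHD). Cmax and Tmax are the highest observed concentration and its time relative to dosing.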

[17] = Terminal half life in human urine treated with monohydroxy derivative of OXC at 250 mg, iv administered as infusion over 30 mins by high-performance liquid chromatography; format: ADME, organism-based; conditions: read-out: beta t1/2 (converted); summary of the method: as §4
[18] = AUC (0 to 72 hrs) in human at 150 mg, iv administered as single dose by high-performance liquid chromatography; format: ADME, organism-based; design: dose 150 mg, time < 72 hr, route intravenous; conditions: plasma; summary of the method: as §3
[19] = Renal clearance in human at 150 mg, iv administered as single dose by high-performance liquid chromatography; format: ADME, organism-based, Kidney; conditions: in vivo
Summary of the method: (§6)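 Pilot ascending-dose study: one subject per level received single intravenous racemic MHD (150, 200, 250 mg). Urine was pooled 0–72 h, and unchanged drug was measured by HPLC as percent of dose excreted. Renal clearance was the amount excreted unchanged divided by plasma AUC.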

[20] = Total plasma clearance in human at 150 mg, iv administered as single dose by high-performance liquid chromatography; format: ADME, organism-based; summary of the method: as §1
[21] = Drug excretion in human urine assessed as total amount of drug eliminated at 150 mg, iv administered as single dose measured for 72 hrs post-dose by high-performance liquid chromatography; format: ADME, organism-based; conditions: read-out: Ae; summary of the method: as §6
[22] = AUC (0 to 72 hrs) in human at 200 mg, iv administered as single dose by high-performance liquid chromatography; format: ADME, organism-based; design: dose 200 mg, time < 72 hr, route intravenous; conditions: plasma; summary of the method: as §3
[23] = Total plasma clearance in human at 250 mg, iv administered as single dose by high-performance liquid chromatography; format: ADME, organism-based; summary of the method: as §1
[24] = Renal clearance in human at 200 mg, iv administered as single dose by high-performance liquid chromatography; format: ADME, organism-based, Kidney; conditions: in vivo; summary of the method: as §6
[25] = Total plasma clearance in human at 200 mg, iv administered as single dose by high-performance liquid chromatography; format: ADME, organism-based; summary of the method: as §1
[26] = AUC (0 to 72 hrs) in human at 250 mg, iv administered as single dose by high-performance liquid chromatography; format: ADME, organism-based; design: dose 250 mg, time < 72 hr, route intravenous; conditions: plasma; summary of the method: as §3
[27] = Renal clearance in human at 250 mg, iv administered as single dose by high-performance liquid chromatography; format: ADME, organism-based, Kidney; conditions: in vivo; summary of the method: as §6
[28] = AUC in human at 250 mg, iv administered as infusion over 30 mins by non-enantiospecific assay based high-performance liquid chromatography; format: ADME, organism-based; design: time < 0.5 hr, dose 250 mg, route intravenous; conditions: plasma
Summary of the method: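 Crossover of 12 healthy adults: 250 mg racemic MHD infused intravenously over 30 min versus a 300 mg oral tablet, with at least one week of washout. Plasma MHD was measured by non-enantioselective HPLC-UV at 210 nm after C18 solid-phase extraction (LOQ 0.1 µmol/L). Bioavailability f was the dose-corrected ratio of oral to intravenous AUC.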

[29] = Drug excretion in human urine assessed as total amount of drug eliminated at 250 mg, iv administered as single dose measured for 72 hrs post-dose by high-performance liquid chromatography; format: ADME, organism-based; conditions: read-out: Ae; summary of the method: as §6
[30] = Drug excretion in human urine assessed as total amount of drug eliminated at 200 mg, iv administered as single dose measured for 72 hrs post-dose by high-performance liquid chromatography; format: ADME, organism-based; conditions: read-out: Ae; summary of the method: as §6

Row | Structure (SMILES) | clearance [1] [mL/min] | clearance [2] [mL/min] | CL renal [3] [mL/min] | AUC(0-t) at 72 h [4] [µM·h] | clearance [5] [mL/min] | CL renal at 0.5 h [6] [mL/min] | AUC(0-t) at 72 h [7] [µM·h] | Cmax [8] [µM] | dose excreted [10] [%] | half-life [11] [h] | AUC(0-t) at 72 h [12] [µM·h] | half-life [13] [h] | Vd [14] [L] | other results
1 | NC(=O)N1c2ccccc2C[C@H](O)c2ccccc21 [ESLICARBAZEPINE] | 71.2 | 42.7 | 18.3 | 92.2 | 71.2 | 15 | 192 | 11 | 21.8 | 10.6 | 69 | 8.5 | 45.9 | AUC at 48 h [9]: 241 µM·h
2 | NC(=O)N1c2ccccc2C[C@@H](O)c2ccccc21 | 111 | 62.2 | 16.7 | 59.1 | 88.3 | 15 | 132 | 3 | 4.85 | 9 | 55.7 | 7 | 54.7 | half-life [15]: 15.8 h; Tmax [16]: 3.5 h; half-life [17]: 9 h
3 | NC(=O)N1c2ccccc2CC(O)c2ccccc21 (racemic) [LICARBAZEPINE] | – | – | – | – | – | – | – | – | – | – | – | – | – | AUC(0-t) at 72 h [18]: 109 µM·h; CL renal [19]: 21.8 mL/min; clearance [20]: 90 mL/min; dose excreted at 72 h [21]: 24.3%; AUC(0-t) at 72 h [22]: 142 µM·h; clearance [23]: 58.5 mL/min; CL renal [24]: 28.3 mL/min; clearance [25]: 92 mL/min; AUC(0-t) at 72 h [26]: 280 µM·h; CL renal [27]: 25 mL/min; AUC at 0.5 h [28]: 261 µM·h; dose excreted at 72 h [29]: 42.8%; dose excreted at 72 h [30]: 30.7%
